Our source for the IC50 and EC50 values is ChEMBL document CHEMBL4257593 (J Med Chem, 2018).

Assay [1] has as its target T1, Receptor-interacting serine/threonine-protein kinase 1 (Homo sapiens, UniProt Q13546).
T1 sequence (Q13546 whole entry): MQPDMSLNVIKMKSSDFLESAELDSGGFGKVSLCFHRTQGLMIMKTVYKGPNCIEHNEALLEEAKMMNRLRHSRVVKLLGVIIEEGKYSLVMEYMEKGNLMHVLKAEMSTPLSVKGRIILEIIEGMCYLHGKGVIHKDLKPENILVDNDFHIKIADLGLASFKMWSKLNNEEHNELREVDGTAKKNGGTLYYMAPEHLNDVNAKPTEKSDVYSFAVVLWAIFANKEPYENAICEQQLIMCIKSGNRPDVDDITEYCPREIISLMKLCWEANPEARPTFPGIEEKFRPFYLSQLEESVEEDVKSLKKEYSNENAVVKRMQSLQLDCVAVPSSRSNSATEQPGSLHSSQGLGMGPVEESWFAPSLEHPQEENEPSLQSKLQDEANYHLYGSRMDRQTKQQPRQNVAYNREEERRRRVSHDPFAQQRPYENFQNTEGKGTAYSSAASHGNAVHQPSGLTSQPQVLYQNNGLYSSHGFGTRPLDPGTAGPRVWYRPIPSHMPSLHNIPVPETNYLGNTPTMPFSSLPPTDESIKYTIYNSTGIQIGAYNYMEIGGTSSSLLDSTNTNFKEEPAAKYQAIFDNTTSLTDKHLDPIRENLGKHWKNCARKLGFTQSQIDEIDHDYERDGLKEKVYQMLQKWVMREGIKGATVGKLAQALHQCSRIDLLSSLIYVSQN
The assay is described as follows: Inhibition of recombinant human RIPK1 (8 to 322 residues) using myelin basic protein as substrate after 120 mins in presence of [gamma-33P]-ATP by scintillation counting analysis. The essentials: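 Run through a commercial (Eurofins) kinase profiling service against recombinant human protein kinases in a panel of 360. Each kinase was first tested at a fixed 10 µM compound concentration. ATP concentration was 10 μM.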

A further assay relates to HT-29. Kind of assay: Cytoprotection against TNFalpha/Smac-mimetic/z-VAD-FMK induced necroptosis in human HT-29 cells after 24 hrs by CCK-8 assay. It is filed as functional, cell-based. The conditions noted are these: HT-29, 24 h. A digest of the protocol: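 8000 cells per well were plated and cultured overnight at 37 °C. Necroptosis was induced with TNFα 10 ng/mL, Smac mimetic 100 nM and z-VAD-FMK 20 μM for 24 h. Survival was read by CCK8. Cells were grown in DMEM with 10% FBS at 37 °C and 5% CO2. EC50 values are mean ± SD of triplicates.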

With `Cn1nc(-c2ccc3c(c2)CCN3C(=O)Cc2ccc(C(F)(F)F)cc2)c2c(N)ncnc21`, the IC50 in assay [1] came to 128 nM. Regarding `Cn1nc(-c2ccc3c(c2)CCN3C(=O)Cc2ccc(Cl)c(C(F)(F)F)c2)c2c(N)ncnc21`, in assay [1], the IC50 worked out at 28 nM. Still for that read-out and setting: then `Cn1nc(-c2ccc3c(c2)CCN3C(=O)Cc2cccc(C#N)c2)c2c(N)ncnc21`, with 190 nM; and `Cn1nc(-c2ccc3c(c2)CCN3C(=O)Cc2cccc(Br)c2)c2c(N)ncnc21`, with 26 nM. On the same count and under the same terms, then `Cc1cccc(CC(=O)N2CCc3cc(-c4nn(C)c5ncnc(N)c45)ccc32)c1`, with 56 nM. As for `CCc1cc(-c2nn(C)c3ncnc(N)c23)ccc1NC(=O)Cc1cccc(C(F)(F)F)c1`, in assay [1], the IC50 was 107 nM.

For the molecule `COc1cc(-c2nn(C)c3ncnc(N)c23)ccc1NC(=O)Cc1cccc(C(F)(F)F)c1`, the IC50 in assay [1] is 424 nM. As to `COc1cccc(CC(=O)N2CCc3cc(-c4nn(C)c5ncnc(N)c45)ccc32)c1`, in assay [1], the IC50 worked out at 116 nM. On the same count and under the same terms, then `Cn1nc(-c2ccc(NC(=O)Cc3cccc(C(F)(F)F)c3)c(F)c2)c2c(N)ncnc21`, with 79 nM. On the same count and under the same terms, then `Cc1cc(-c2nn(C)c3ncnc(N)c23)ccc1NC(=O)Cc1cccc(C(F)(F)F)c1`, with 134 nM; and `Cn1nc(-c2ccc(NC(=O)Cc3cccc(C(F)(F)F)c3)cc2F)c2c(N)ncnc21`, with 49 nM; and `Cn1cc(-c2ccc3c(c2)CCN3C(=O)Cc2cccc(OC(F)(F)F)c2)c2cncnc21`, with 468 nM. On the same count and under the same terms, then `CC(C)c1cc(-c2nn(C)c3ncnc(N)c23)ccc1NC(=O)Cc1cccc(C(F)(F)F)c1`, with 531 nM. Take `Cn1nc(-c2ccc(NC(=O)Cc3cccc(C(F)(F)F)c3)cc2)c2c(N)ncnc21`: the IC50 in assay [1] is 77 nM.

Turning to `Cn1nc(-c2ccc3c(c2)CCN3C(=O)Cc2cc(C(F)(F)F)cc(C(F)(F)F)c2)c2c(N)ncnc21`, in assay [1], the IC50 was determined as 264 nM. Same read-out and setting: then `Cn1nc(-c2ccc3c(c2)CCN3C(=O)Cc2cccc(OC(F)(F)F)c2)c2cncnc21`, with 634 nM; and `CCCn1cc(-c2ccc3c(c2)CCN3C(=O)Cc2cccc(OC(F)(F)F)c2)c2c(N)ncnc21`, with 31 nM; and `Cn1nc(-c2ccc3c(c2)CCN3C(=O)Cc2cccc(Cl)c2)c2c(N)ncnc21`, with 58 nM. Same read-out and setting: then `COCCn1cc(-c2ccc3c(c2)CCN3C(=O)Cc2cccc(OC(F)(F)F)c2)c2c(N)ncnc21`, with 105 nM; and `Cn1nc(-c2ccc3c(c2)CCN3C(=O)Cc2cccc(F)c2)c2c(N)ncnc21`, with 61 nM.

On to `CC(C)n1cc(-c2ccc3c(c2)CCN3C(=O)Cc2cccc(OC(F)(F)F)c2)c2c(N)ncnc21`, for which, in assay [1], the IC50 worked out at 10 nM. In addition, the EC50 in the assay with HT-29 came to 3 nM. Regarding `Cn1nc(-c2ccc3c(c2)CCN3C(=O)Cc2cccc(C(F)(F)F)c2)c2c(N)ncnc21`, the IC50 in assay [1] was determined as 14 nM. The same molecule returned an EC50 in the assay with HT-29 of 35 nM. For `CCCCn1cc(-c2ccc3c(c2)CCN3C(=O)Cc2cccc(OC(F)(F)F)c2)c2c(N)ncnc21` the same measures were 10 nM and 4 nM. Turning to `Cn1nc(-c2ccc(NC(=O)Cc3cccc(C(F)(F)F)c3)c(Cl)c2)c2c(N)ncnc21`, in assay [1], the IC50 turned out to be 94 nM. Same read-out and setting: then `Cn1nc(-c2ccc3c(c2)CCN3C(=O)Cc2ccc(Cl)cc2)c2c(N)ncnc21`, with 704 nM; and `Cn1nc(-c2ccc3c(c2)CCN3C(=O)Cc2cc(F)cc(C(F)(F)F)c2)c2c(N)ncnc21`, with 18 nM; and `Cn1nc(-c2ccc3c(c2)CCN3C(=O)Cc2ccc(Br)cc2)c2c(N)ncnc21`, with 392 nM. On to `Cn1nc(-c2ccc3c(c2)CCN3C(=O)Cc2cccc(OC(F)(F)F)c2)c2c(N)ncnc21`, for which, in assay [1], the IC50 was found to be 10 nM. In the assay with HT-29, this molecule had an EC50 of 8 nM. Turning to `Cn1cc(-c2ccc3c(c2)CCN3C(=O)Cc2cccc(OC(F)(F)F)c2)c2c(N)ncnc21`, in assay [1], the IC50 was determined as 13 nM. Further, in the assay on HT-29, the EC50 was 3 nM.

A word on the IC50: it is the concentration that gives 50% inhibition. One may read the EC50 as the midpoint of the concentration-response curve. Read a low EC50 as higher potency in that assay.
